Experimental data of several laboratories.
Each line is one published result; the experiments were not run side by side.
Medium: plasma

COc1ccnc(CNC(=O)c2cn(Cc3ccc(Cn4ccccc4=O)cc3)nc2C(F)(F)F)c1F  Cmax (male Sprague-Dawley rat; oral; 10 mg/kg): 2490 ng/mL
O=C(Nc1cc(F)c(F)c(F)c1)c1ccc(F)c(S(=O)(=O)NCc2cccc(B(O)O)c2)c1  Cmax (male Sprague-Dawley rat; oral; 20 mg/kg): 46.3 ng/mL
COCc1nn(Cc2ccc(Cn3ccccc3=O)cc2)cc1C(=O)NCc1nccc(OC)c1C  Cmax (male Sprague-Dawley rat; oral; 10 mg/kg): 1020 ng/mL
CCc1cc(OC)c2nccc(N3CCc4c(cc(Cn5ccnc5)cc4-c4cn(C)nc4C(F)(F)F)C3=O)c2c1  Cmax (male Sprague-Dawley rat; oral; 50 mg/kg): 2700 ng/mL
COc1nc(-c2cc(C)c(N[C@@H](C)c3cc(F)cc(F)c3)nn2)ccc1-n1cnc(C)c1  Cmax (male Sprague-Dawley rat; oral; 5 mg/kg; single dose): 3240 ng/mL
C=CC(=O)N1CC2CC(n3nc(-c4ccc(C(=O)Nc5ccccn5)cc4)c4c(N)ncnc43)CC2C1 (centres unmarked)  Cmax (male Wistar rat; oral; 100 mg/kg): 2880 ng/mL
C#Cc1cccc(Nc2ncnc3cc(OCCOC)c(OCCOC)cc23)c1  Cmax (male Sprague-Dawley rat; oral; 12 mg/kg; single dose): 1580 ng/mL
CC(C)(C)C[C@H]1N[C@@H](C(=O)NCC[C@H](O)CO)[C@H](c2cccc(Cl)c2)[C@@]12C(=O)Nc1cc(Cl)c(F)cc12  Cmax (rat; oral; 25 mg/kg): 6400 nM
Cl.Clc1ccc2c(c1)nc(N1CCNCC1)n2Cc1ccccc1  Cmax (rat; oral; 5 mg/kg): 800 nM
N#Cc1ccc(Nc2nc(N)cc(Oc3c(F)cc(-c4ccc(C#N)cc4)cc3F)n2)cc1  Cmax (Sprague-Dawley rat; intravenous; 1 mg/kg): 251 ng/mL
CCOC(=O)[C@@]12C[C@@H]1[C@@H](n1ccc3c(NC)nc(C#Cc4ccc(Cl)s4)nc31)[C@H](O)[C@@H]2O  Cmax (male Sprague-Dawley rat; oral; 10 mg/kg): 192 ng/mL
N#Cc1[nH]nnc1-c1cccc(OCc2cc(C(F)(F)F)ccc2C(F)(F)F)c1  Cmax (male Sprague-Dawley rat; oral; 10 mg/kg): 4820 ng/mL
CCc1cc(C(=O)NC)c2nccc(N3CCc4c(cc(Cn5ccnc5)cc4-c4cn(C)nc4C(F)(F)F)C3=O)c2c1  Cmax (male Sprague-Dawley rat; oral; 100 mg/kg; single dose): 10100 ng/mL
CCNC(=O)c1nc(-c2ccc3[nH]c(-c4nc(C)no4)cc3c2)c(C)[nH]1  Cmax (Sprague-Dawley rat; oral; 10 mg/kg; suspension): 2600 nM
COCCOC(=O)C1=C(C)NC(C)=C(C(=O)OC(C)C)C1c1cccc([N+](=O)[O-])c1 (centres unmarked)  Cmax (male Sprague-Dawley rat; oral; 12 mg/kg): 85 ng/mL
CCc1nc(C(N)=O)c(Nc2ccc(N3CCC(N4CCN(C)CC4)CC3)c(OC)c2)nc1NC1CCOCC1  Cmax (male Sprague-Dawley rat; oral; 10 mg/kg): 341 ng/mL
COc1cc2c3c(n(CCCN4CCOCC4)c(=O)c2cc1OC)-c1cc2c(cc1C3=O)OCO2  Cmax (female Fischer 344 rat; intravenous; 12 mg/m²; single dose): 301 ng/mL
COc1ccc2c(=O)n(C)c(-c3ccccc3)nc2c1  Cmax (male Sprague-Dawley rat; intravenous; 2 mg/kg): 2130 ng/mL
CC[C@H](C)[C@H](NC(=O)[C@H](Cc1ccccc1)NC(=O)[C@H](CCC(=O)O)NC(=O)[C@H](CCCNC(=N)N)NC(=O)[C@H](C)NC(=O)[C@H](C)NC(=O)[C@H](CCC(N)=O)NC(=O)[C@H](CCC(=O)O)NC(=O)[C@H](CCC(=O)O)NC(=O)[C@H](CC(C)C)NC(=O)[C@H](Cc1ccc(O)cc1)NC(=O)[C@H](CO)NC(=O)[C@H](CO)NC(=O)[C@@H](NC(=O)[C@H](CC(=O)O)NC(=O)[C@H](CO)NC(=O)[C@@H](NC(=O)[C@H](Cc1ccccc1)NC(=O)[C@@H](NC(=O)CNC(=O)[C@H](CCC(=O)O)NC(=O)[C@H](C)NC(=O)CCc1c[nH]cn1)[C@@H](C)O)[C@@H](C)O)C(C)C)C(=O)N[C@@H](C)C(=O)N[C@@H](Cc1c[nH]c2ccccc12)C(=O)N[C@@H](CC(C)C)C(=O)N[C@H](C(=O)N[C@@H](CCCNC(=N)N)C(=O)NCC(=O)N[C@@H](CCCNC(=N)N)C(=O)N[C@@H](CCCCNC(=O)COCCOCCNC(=O)COCCOCCNC(=O)CC[C@H](NC(=O)CCCCCCCCCCCCCCCCC(=O)O)C(=O)O)C(=O)O)C(C)C  Cmax (rat; subcutaneous; 20 nmol/kg): 64.2 nM
COc1ccc(C(C)=O)c(O)c1  Cmax (male Sprague-Dawley rat; oral; 100 mg/kg): 8460 ng/mL
Cc1c(-c2ccccc2)cccc1N1C(=O)c2cc(CN[C@H](C(=O)O)C(C)O)c(OCc3cccc(C#N)c3)cc2C1=O (some centres unmarked)  Cmax (Sprague-Dawley rat; oral; 50 mg/kg): 26 ng/mL
N#Cc1[nH]nnc1-c1cc(Cl)cc(/C=C/c2cccc(C(F)(F)F)c2)c1  Cmax (male Sprague-Dawley rat; oral; 10 mg/kg): 2670 ng/mL
CNCc1cc(-c2ccccc2F)n(S(=O)(=O)c2cccnc2)c1  Cmax (Sprague-Dawley rat; oral; 10 mg/kg): 245 ng/mL
